In brackets after ≈: the same amount, converted by molar mass. Activity calls are given as the source filed them.
Tests used:
[1] = Aqueous solubility of the compound in PBS buffer; assay type: physicochemical
[2] = target: Neuronal acetylcholine receptor subunit alpha-7 (Homo sapiens) (UniProt P36544); assay: Positive allosteric modulation of human alpha7 nAChR expressed in Xenopus laevis oocytes assessed as acetyl choline-evoked currents at 10 uM at -80 mV holding potential prtreated for 2 mins followed by co-treatment with acetyl choline by electrophysiology method relative to acetyl choline; assay type: cell-based
Neuronal acetylcholine receptor subunit alpha-7 (Homo sapiens), sequence (P36544 whole entry): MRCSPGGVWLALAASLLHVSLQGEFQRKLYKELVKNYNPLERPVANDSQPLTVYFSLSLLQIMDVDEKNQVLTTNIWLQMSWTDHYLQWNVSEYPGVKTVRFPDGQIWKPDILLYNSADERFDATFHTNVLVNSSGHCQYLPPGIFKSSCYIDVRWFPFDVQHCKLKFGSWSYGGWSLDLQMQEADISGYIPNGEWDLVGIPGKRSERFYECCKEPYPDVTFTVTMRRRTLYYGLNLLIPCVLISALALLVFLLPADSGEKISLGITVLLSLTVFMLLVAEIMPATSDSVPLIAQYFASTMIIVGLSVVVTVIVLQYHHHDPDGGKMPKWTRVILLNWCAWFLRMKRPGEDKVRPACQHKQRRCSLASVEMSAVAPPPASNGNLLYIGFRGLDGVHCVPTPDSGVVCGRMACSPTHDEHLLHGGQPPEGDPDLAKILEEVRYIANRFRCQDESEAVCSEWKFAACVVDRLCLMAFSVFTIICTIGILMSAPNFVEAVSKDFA
In short: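 Defolliculated Xenopus laevis oocytes were injected with 5 ng α7 cRNA and recorded 2–3 days later at 22°C, -80 mV. Compound (10 μM) was bath-preapplied for 2 min, then co-applied with 200 μM ACh by fast pipette application for 0.6 s. Peak current is expressed relative to the ACh-alone control (100%).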

[3] = Permeability across apical to basolateral side in human Caco2 cells; assay type: ADME, cell-based; details: Caco-2, read-out: permeability
Rattus norvegicus [4] = assay: Analgesic activity in CFA-induced paw inflammation Wistar rat model assessed as increase in paw withdrawal latency at 10 mg/kg, iv administered at 24 hrs post CFA injection measured at 30 mins post compound administration; assay type: functional, organism-based
In short: (§1)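 Male Wistar rats (250–300 g). CFA emulsion (1:1 oil/saline, 0.5 mg/ml, 50 μl) was injected intraplantar into the hind paw. 24 h later, compound was dissolved in DMSO, diluted in 0.9% saline (final DMSO 2,5%) and given iv at 10 mg/kg in 0,5 ml. Paw withdrawal latency was measured on a dynamic plantar aesthesiometer (ramp 2.5 g/s, 50 g cutoff), as the mean of three readings per time point, for up to 4 h; n ≥ 6 rats/group, two-way ANOVA with Bonferroni.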

Rattus norvegicus [5] = assay: Analgesic activity in CFA-induced paw inflammation Wistar rat model assessed as increase in paw withdrawal latency at 10 mg/kg, iv administered at 24 hrs post CFA injection measured at 1 hr post compound administration; assay type: functional, organism-based; in short: as §1

O=C(CCc1ccc(O)cc1)c1cc(O)ccc1O
solubility ([1]; PBS buffer, read-out: solubility): 160 µM (≈ 41.3 µg/mL)
Activity [2]: 666%
Papp A→B [3]: 33.5 ×10⁻⁶ cm/s

O=C(CCc1ccc(O)cc1O)c1cc(O)ccc1O
Activity [2]: 989%

Br.CC(C)C(N)C(=O)NC(C(=O)Oc1ccc(CCC(=O)c2cc(O)ccc2O)cc1)C(C)C (stereo in doubt)
solubility ([1]; buffer): Soluble
Activity [2]: 14.7%
Activity (Rattus norvegicus [4]): Active
Activity (Rattus norvegicus [5]): inactive

Br.CC(C)C(N)C(=O)N1CCC[C@H]1C(=O)NC(C(=O)Oc1ccc(CCC(=O)c2cc(O)ccc2O)c(O)c1)C(C)C (stereo in doubt)
solubility ([1]; buffer): Soluble
Activity [2]: 25.3%

CC(C)C(N)C(=O)N1CCC[C@H]1C(=O)NC(C(=O)Oc1ccc(CCC(=O)c2cc(O)ccc2O)cc1)C(C)C (stereo in doubt)
Activity [2]: 24.7%
Activity (Rattus norvegicus [5]): Active

CC(C)C(N)C(=O)NC(C(=O)Oc1ccc(/C=C/C(=O)c2cc(O)ccc2O)c(O)c1)C(C)C (stereo in doubt)
Activity [2]: 24.5%

CC(C)C(N)C(=O)NC(C(=O)Oc1ccc(CCC(=O)c2cc(O)ccc2O)c(O)c1)C(C)C (stereo in doubt)
Activity [2]: 26.7%

— ChEMBL document CHEMBL4138200, “Amino acid and peptide prodrugs of diphenylpropanones positive allosteric modulators of α7 nicotinic receptors with analgesic activity” (Eur J Med Chem, 2018)
